Twelve molecules from ChEMBL document CHEMBL1275363, “Design, synthesis, crystal structures, and antimicrobial activity of sulfonamide boronic acids as β-lactamase inhibitors” (J Med Chem, 2010) can be followed below.

Calls of active or inactive are those of the source. No cut-off for these calls is given here.

The nature of experiment [1]: Inhibition of AmpC beta-lactamase.
In a further experiment the test system is Klebsiella pneumoniae. Nature of the experiment: Antimicrobial activity against AmpC-beta lactamase producing Klebsiella pneumoniae by disk diffusion assay. The experiment is classed as functional, organism-based. (In general: In agar diffusion tests the substance spreads into inoculated agar from a disc or well.)
Experiment [2] is described as follows: Inhibition of beta-lactamase CTX-M-9.
The target in experiment [3] is AmpC (Klebsiella pneumoniae) (UniProt Q84AD8). Nature of the experiment: Inhibition of Klebsiella pneumoniae AmpC beta-lactamase DHA-1 assessed as increase in ceftazidime-induced antibacterial activity by disk diffusion assay.
The test system of a further experiment is Pseudomonas aeruginosa. Nature of the experiment: Inhibition of Pseudomonas aeruginosa beta-lactamase class C assessed as fold decrease in Ceftazidime MIC […]. Put shortly:
(§1)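 MICs were measured on clinical isolates following CLSI guidelines in Mueller-Hinton medium. Inhibitor was dissolved in 50% DMSO, with final DMSO below 5%, and combined with ceftazidime at a 1:1 β-lactam:inhibitor ratio. Fold change is compared with ceftazidime alone. Values are means of three independent experiments.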

For experiment [4], the target named is Beta-lactamase CTX-M-14 (Escherichia coli) (UniProt Q9L5C7). Nature of the experiment: Inhibition of Escherichia coli class A beta-lactamase CTX-M-14 assessed as fold decrease in Ceftazidime MIC […]. Put shortly: as §1
Another experiment concerns Enterobacter cloacae. Nature of the experiment: Inhibition of Enterobacter cloacae beta-lactamase class C assessed as fold decrease in Ceftazidime MIC […]. Put shortly:
as §1

The test system of a further experiment is Escherichia coli. Nature of the experiment: Inhibition of Escherichia coli beta-lactamase class C assessed as fold decrease in Ceftazidime MIC […]. Put shortly:
as §1

Another experiment relates to Citrobacter freundii. Nature of the experiment: Inhibition of Citrobacter freundii beta-lactamase class C assessed as fold decrease in Ceftazidime MIC […]. The method, boiled down: as §1
Experiment [5] has as its target AmpC (Klebsiella pneumoniae) (UniProt Q84AD8). Nature of the experiment: Inhibition of Klebsiella pneumoniae AmpC beta-lactamase DHA-1 assessed as fold decrease in Ceftazidime MIC […]. The method, boiled down:
as §1

As for `O=C(Cc1ccccc1)NCB(O)O`, the inhibition constant Ki (in general, the dissociation constant of the complex between target and ligand, obtained from inhibition or displacement) in experiment [1] was found to be 570 nM. This lies in the sub-micromolar range.

In turn, `O=S(=O)(Cc1ccccc1)N[C@@H](Cc1ccccc1)B(O)O` gave a Ki in [1] of 3720 nM. Compared with the last molecule, the Ki is about 6.5-fold higher.

`O=[N+]([O-])c1cccc(CS(=O)(=O)NCB(O)O)c1` displayed a Ki in experiment [1] of 189 nM. This Ki lies about 20-fold lower than the previous one.

`CCOc1ccc2ccccc2c1S(=O)(=O)NCB(O)O` yielded an inhibition constant Ki in experiment [1] of 670 nM.

For the molecule `O=C(Cc1cccs1)N[C@H](B(O)O)c1cccc(C(=O)O)c1`, in experiment [1], the Ki stood at 1 nM.

With `Nc1cccc(CS(=O)(=O)NCB(O)O)c1`, the Ki in experiment [1] was 106 nM.

Molecule `CS(=O)(=O)NCB(O)O` [PINACOL(METHANESULFONYLAMINO)METHANEBORONATE] came in with a Ki in experiment [1] of 789 nM.

For `Cc1ccc(S(=O)(=O)NCB(O)O)cc1`, the affinity in experiment [1] corresponds to a Ki of 210 nM.

Consider `O=C(O)c1ccc(CS(=O)(=O)NCB(O)O)cc1`, for which the outcome in the experiment with Klebsiella pneumoniae was inactive. In addition, the 50% inhibitory concentration (IC50) (in general, the concentration needed to halve the response being measured) in experiment [2] is 1500 nM. Also, in experiment [3], the outcome was Active.

As for `O=S(=O)(Cc1ccccc1)NCB(O)O` [PINACOL(PHENYLMETHANESULFONYLAMINO)METHANEBORONATE], the fold change (FC) with Pseudomonas aeruginosa turned out to be 8; in [4] it was 16; with Enterobacter cloacae, 8; in the experiment with Escherichia coli, 8; in the experiment with Citrobacter freundii, 8; in experiment [5], 8. Also, in the experiment with Klebsiella pneumoniae, the outcome was inactive. The molecule also registered a half-maximal inhibitory concentration (IC50) in [2] of 6870 nM. In [3], the outcome was Active.

Turning to `COC(=O)c1ccc(CS(=O)(=O)NCB2OC(C)(C)C(C)(C)O2)cc1`, the Ki in [1] is 120 nM.

Turning to `O=C(Cc1cccs1)N[C@@H](Cc1cccc(C(=O)O)c1)B(O)O`, the Ki in experiment [1] worked out at 39 nM.
